These results are taken from ChEMBL document CHEMBL2163328, “Inhibition of TNF-α-Induced Inflammation by andrographolide via down-regulation of the PI3K/Akt signaling pathway” (J Nat Prod, 2011).

The structures appear in SMILES notation. Active and inactive are the calls of the source. The rule behind the calls is not given here.

For data set [1], the system named is HUVEC. The data set can be described thus: Induction of NFkappaB activation in HUVEC by EMSA. The class given is cell-based. The settings on record: Homo sapiens. The procedure, abridged: (§1)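 EMSA: nuclear extracts prepared by hypotonic then hypertonic (400 mM KCl) extraction. 2 μg nuclear protein incubated with biotin-labeled NF-κB probe and poly(dI-dC) at room temperature for 30 min. Complexes separated on 6% TBE-PAGE, transferred to nylon and detected with streptavidin-HRP. Specificity checked with 100-fold excess unlabeled and mutant oligonucleotides.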

The subject of data set [2] is HUVEC. In words: Inhibition of TNFalpha-stimulated ICAM-1 mRNA expression in HUVEC at 20 uM pretreated for 16 hrs before TNFalpha challenge measured after 6 hrs by RT-PCR analysis. The class given is functional, cell-based. The note with it: Homo sapiens. The procedure, abridged: (§2)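 HUVEC pretreated 16 h, then TNF-α 1 ng/mL for 6 h. Total RNA isolated with TRIzol; 4 μg reverse-transcribed with M-MLV RT and oligo(dT). ICAM-1 amplified for 32 cycles (94 °C 1 min, 55 °C 1 min, 72 °C 2 min) after 95 °C for 5 min. Normalized to GAPDH; products resolved on 1% agarose and quantified by densitometry.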

For data set [3], the system named is HUVEC. In words: Inhibition of TNFalpha-stimulated human ICAM-1 promoter activity expressed in HUVEC assessed as […] activity at 20 uM pretreated for 30 mins before TNFalpha challenge measured after 5 hrs by luciferase reporter gene assay. The format is functional, cell-based. The procedure, abridged:
(§3)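 HUVEC transiently transfected by nanofection with human ICAM-1 promoter-luciferase (pIC339) plus pSV-β-galactosidase for 4 h. Pretreated 30 min, then TNF-α 1 ng/mL for 5 h. Luciferase activity measured in lysate supernatants and normalized to β-galactosidase activity for transfection efficiency. Three independent experiments.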

In data set [4] the target is RAC-alpha serine/threonine-protein kinase (Homo sapiens) (UniProt P31749). The data set can be described thus: Inhibition of activated Akt1 phosphorylation at Ser473 expressed in HUVEC transfected with activated AKT1 assessed as pAKT level at 10 uM after 16 hrs by Western blot analysis (reference value: 272%). The class given is cell-based. More on the design: scale not given: the % may be the effect or the level left.
Sequence of RAC-alpha serine/threonine-protein kinase (Homo sapiens) (P31749 whole entry): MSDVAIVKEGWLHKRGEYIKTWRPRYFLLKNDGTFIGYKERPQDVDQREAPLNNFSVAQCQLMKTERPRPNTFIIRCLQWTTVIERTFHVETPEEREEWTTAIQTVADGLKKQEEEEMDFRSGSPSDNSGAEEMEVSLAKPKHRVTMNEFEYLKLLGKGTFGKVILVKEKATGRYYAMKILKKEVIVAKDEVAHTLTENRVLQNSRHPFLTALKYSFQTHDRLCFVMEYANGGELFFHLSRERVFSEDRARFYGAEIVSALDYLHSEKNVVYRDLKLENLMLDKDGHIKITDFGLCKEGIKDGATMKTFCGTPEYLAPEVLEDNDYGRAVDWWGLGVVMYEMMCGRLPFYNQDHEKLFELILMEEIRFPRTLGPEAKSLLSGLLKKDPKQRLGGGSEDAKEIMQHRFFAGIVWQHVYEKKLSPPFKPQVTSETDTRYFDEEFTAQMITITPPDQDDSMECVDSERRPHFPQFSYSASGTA

Data set [5] shares this target. In words: Inhibition of TNFalpha-stimulated Akt1 phosphorylation at Ser473 assessed as pAKT level in HUVEC at 10 uM pretreated for 16 hrs before TNFalpha challenge measured after 6 hrs by Western blot analysis (reference value: 249%). More on the design: scale not given: the % may be the effect or the level left.
The target is the same in data set [6]. The data set can be described thus: Inhibition of TNFalpha-stimulated AKT1-mediated ICAM-1 expression in HUVEC assessed as ICAM1 level at 10 uM pretreated for 16 hrs before TNFalpha challenge measured after 6 hrs by Western blot analysis (reference value: 345%). The format is cell-based. More on the design: scale not given: the % may be the effect or the level left.

Data set [7] shares this target. The data set can be described thus: Inhibition of TNFalpha-stimulated ICAM-1 expression in HUVEC transfected with activated AKT1 assessed as ICAM1 level at 10 uM incubated for 16 hrs by Western blot (reference value: 249%). More on the design: scale not given: the % may be the effect or the level left. The format is cell-based.
For data set [8], the system named is HUVEC. The data set can be described thus: Inhibition of TNFalpha-stimulated DNA binding activity of NFkappaB in HUVEC at 5 to 20 uM pretreated for 16 hrs before TNFalpha challenge measured after 30 mins by EMSA. The format is cell-based. The note with it: Homo sapiens. The procedure, abridged:
as §1

Data set [9] has as its system HUVEC. In words: Inhibition of TNFalpha-stimulated cell surface ICAM-1 expression in HUVEC at 5 to 20 uM pretreated for 16 hrs before TNFalpha challenge measured after 6 hrs by flow cytometry. The settings on record: Homo sapiens. The class given is functional, cell-based. The procedure, abridged: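 Cell-surface ICAM-1 by flow cytometry. HUVEC pretreated 16 h, then TNF-α 1 ng/mL for 6 h. Cells detached with trypsin and stained with FITC anti-ICAM-1 at 4 °C for 45 min in the dark. Washed three times in cold PBS before analysis. Three independent experiments.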

In data set [10] the test system is HUVEC. In words: Inhibition of TNFalpha-stimulated HUVEC adhesion to BCECF-AM-labeled human HL60 cells at 20 uM pretreated for 16 hrs before TNFalpha challenge measured after 6 hrs by fluorescence assay. The class given is functional. The procedure, abridged:
(§4)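 HUVEC grown to 80% confluence, pretreated 16 h, then TNF-α 1 ng/mL for 6 h. Co-incubated with 4 × 10^5 BCECF-AM-labeled HL-60 cells per well, 37 °C, 30 min. Nonadherent cells removed by inverted centrifugation at 100g for 5 min. Bound cells lysed in 1% SDS; fluorescence read at ex 490/em 520 nm and converted to adherent cells/well by standard curve. Three independent experiments.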

A short description of data set [11]: Cytotoxicity against TNFalpha-stimulated HUVEC assessed as cell viability at 20 uM pretreated for 16 hrs before TNFalpha challenge measured after 6 hrs by MTT assay (reference value: 103.8 +/- 6.1%). The settings on record: human, TNFalpha-stimulated HUVEC cells; read-out: Activity. The class given is cell-based.
Data set [12] is described as follows: Cytotoxicity against TNFalpha-stimulated HUVEC assessed as cell viability at 10 uM pretreated for 16 hrs before TNFalpha challenge measured after 6 hrs by MTT assay (reference value: 103.8 +/- 6.1%). The format is cell-based. The settings on record: human, TNFalpha-stimulated HUVEC cells; read-out: Activity.
In data set [13] the test system is HUVEC. In words: Toxicity assessed as induction of HUVEC adhesion to BCECF-AM-labeled human HL60 cells by fluorescence assay. The format is cell-based. The procedure, abridged:
as §4

The nature of data set [14]: Cytotoxicity against TNFalpha-stimulated HUVEC assessed as cell viability at 5 uM pretreated for 16 hrs before TNFalpha challenge measured after 6 hrs by MTT assay (reference value: 103.8 +/- 6.1%). The format is cell-based. The note with it: human, TNFalpha-stimulated HUVEC cells; read-out: Activity.
Data set [15] concerns HUVEC. In words: Toxicity in HUVEC assessed as induction of ICAM-1 expression at 5 to 20 uM measured after 6 hrs by Western blot analysis. The format is cell-based. The settings on record: human.
The test system of data set [16] is HUVEC. In words: Inhibition of TNFalpha-stimulated total ICAM-1 expression in HUVEC at 5 to 20 uM pretreated for 16 hrs before TNFalpha challenge measured after 6 hrs by Western blot analysis. The format is functional, cell-based. The settings on record: Homo sapiens. The procedure, abridged:
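HUVEC pretreated 16 h, then TNF-α 1 ng/mL for 6 h. Lysed in Tris/EDTA/PMSF/aprotinin buffer at pH 7.4; equal protein run on SDS-PAGE and transferred to PVDF. Blocked in 5% milk at 4 °C overnight, probed with anti-ICAM-1 and HRP secondary. ECL detection with densitometric quantitation. Means ± SD, n = 3.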

In data set [17] the target is RAC-alpha serine/threonine-protein kinase (Homo sapiens) (UniProt P31749). The data set can be described thus: Induction of Akt1 phosphorylation at Ser473 expressed in HUVEC by Western blot analysis. The class given is cell-based.
The target of data set [18] is Transcription factor p65 (Homo sapiens) (UniProt Q04206). In words: Inhibition of TNFalpha-stimulated NFkappaB activation in HUVEC assessed as reduction of nuclear p65 level at 20 uM pretreated for 16 hrs before TNFalpha challenge measured after 30 mins by […].
Sequence of Transcription factor p65 (Homo sapiens) (Q04206 whole entry): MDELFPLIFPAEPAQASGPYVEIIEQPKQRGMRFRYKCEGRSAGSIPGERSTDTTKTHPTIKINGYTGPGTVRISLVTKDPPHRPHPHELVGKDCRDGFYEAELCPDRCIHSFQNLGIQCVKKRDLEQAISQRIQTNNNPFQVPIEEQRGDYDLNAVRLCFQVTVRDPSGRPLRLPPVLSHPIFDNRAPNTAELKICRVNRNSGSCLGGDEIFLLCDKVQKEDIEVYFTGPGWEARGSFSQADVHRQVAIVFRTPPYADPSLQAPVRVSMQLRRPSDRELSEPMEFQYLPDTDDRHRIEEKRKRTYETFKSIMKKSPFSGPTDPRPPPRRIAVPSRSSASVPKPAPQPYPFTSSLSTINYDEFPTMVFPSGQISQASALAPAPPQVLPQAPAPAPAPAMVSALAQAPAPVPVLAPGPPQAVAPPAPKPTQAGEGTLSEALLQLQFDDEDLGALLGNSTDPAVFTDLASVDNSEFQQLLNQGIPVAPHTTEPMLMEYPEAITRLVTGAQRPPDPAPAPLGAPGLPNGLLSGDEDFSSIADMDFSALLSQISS
In data set [19] the test system is HUVEC. The data set can be described thus: Inhibition of TNFalpha-stimulated NFkappaB activation in HUVEC assessed as reduction of IkappaB degradation at 20 uM pretreated for 16 hrs before TNFalpha challenge measured after 30 mins by […]. The class given is cell-based. The settings on record: Homo sapiens.
Data set [20] has as its target RAC-alpha serine/threonine-protein kinase (Homo sapiens) (UniProt P31749). In words: Inhibition of TNFalpha-stimulated Akt1 phosphorylation at Ser473 in HUVEC at 20 uM pretreated for 16 hrs before TNFalpha challenge measured after 15 mins by Western blot analysis.
Data set [21] relates to HUVEC. In words: Inhibition of TNFalpha-stimulated ICAM-1 mRNA expression in HUVEC at 10 to 25 uM pretreated for 16 hrs before TNFalpha challenge measured after 6 hrs by RT-PCR analysis. The format is functional, cell-based. The note with it: Homo sapiens. The procedure, abridged:
as §2

In data set [22] the test system is HUVEC. In words: Inhibition of TNFalpha-stimulated human ICAM-1 promoter activity expressed in HUVEC assessed as […] activity at 10 to 25 uM pretreated for 30 mins before TNFalpha challenge measured after 5 hrs by luciferase reporter gene assay. The format is functional, cell-based. The procedure, abridged: as §3
Data set [23] has as its system HUVEC. In words: Inhibition of TNFalpha-stimulated DNA binding activity of NFkappaB in HUVEC at 10 to 25 uM pretreated for 16 hrs before TNFalpha challenge measured after 30 mins by EMSA. The class given is cell-based. The note with it: Homo sapiens. The procedure, abridged:
as §1

Regarding `C=C1CC[C@@H]2[C@](C)(CO)[C@H](O)CC[C@@]2(C)[C@@H]1C/C=C1/C(=O)OC[C@H]1O` [ANDROGRAPHOLIDE], the result (in the data set with HUVEC [1]; in data set [17]) was inactive. Besides, the inhibition entry (in the data set with HUVEC [2]; with HUVEC [3]; in the data set on HUVEC [8]; in the data set on HUVEC [9]; with HUVEC [16]; in data set [18]) was “Active” throughout. Moreover, the inhibition result (with HUVEC [19]; in data set [20]) was “Active” throughout. The Activity in data set [4] was 111%; in data set [5], 127%; in data set [6] it was 36%; in data set [7], 177%; in the data set on HUVEC [13], “Non-toxic”; in the data set on HUVEC [15] it was “Non-toxic”. Moreover, in the data set on HUVEC [10], the inhibition at 20 µM was 73%. Moreover, the viability at 6 h, 20 µM in data set [11] came to 87.5%. In addition, the viability at 6 h, 10 µM in data set [12] was 94.6%. The viability at 6 h, 5 µM in data set [14] is 96.4%.

As for `O=c1cc(N2CCOCC2)oc2c(-c3ccccc3)cccc12`, the inhibition entry with HUVEC [21], in the data set on HUVEC [22] and in the data set on HUVEC [23] was “Active” throughout.
